# Laboratory results taken from ChEMBL document CHEMBL4385644, “Phenylhydrazides as inhibitors of Leishmania amazonensis arginase and antileishmanial activity” (Bioorg Med Chem, 2019).
# The source made the active and inactive calls. No cut-off for these calls is given here.
# Columns and labels:
# [1] = molecular target: T1, Arginase (Leishmania amazonensis, UniProt O96394); experiment: Inhibition of recombinant Leishmania amazonensis arginase expressed in Escherichia coli assessed as reduction in urea production using L-arginine as substrate by Berthelot colorimetric method relative to control
# Procedure, shortened: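 Arginase overexpressed in E. coli and purified. Urea formed was measured colorimetrically by the Berthelot method. IC50 given as mean ± SEM.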
# [2] = molecular target: Arginase (Leishmania amazonensis) (UniProt O96394); experiment: Inhibition of recombinant Leishmania amazonensis arginase expressed in Escherichia coli assessed as reduction in urea production at 100 uM using L-arginine as substrate by Berthelot colorimetric method relative to control
# [3] = system: Leishmania amazonensis; experiment: Antileishmanial activity against Leishmania amazonensis MHOM/BR/1973/M2269 promastigotes assessed as inhibition of parasite growth incubated for 72 hrs by MTT assay; format: functional, organism-based; conditions: MHOM/BR/1973/M2269, 72 h
# Procedure, shortened: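 MHOM/BR/1973/M2269 promastigotes grown to stationary phase in M199 with 10% FBS, 5 ppm hemin, streptomycin and penicillin; 5.0 × 10^5 cells exposed 72 h to compounds at 100 µM to 0.78 µM (amphotericin B control, 10 µM downward). Formazan dissolved in DMSO and read at 570 nm. EC50 from a normalized variable-slope sigmoidal fit; mean ± SEM.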
# [4] = system: Leishmania amazonensis; experiment: Antileishmanial activity against Leishmania amazonensis MHOM/BR/1973/M2269 promastigotes assessed as inhibition of parasite growth at 100 uM incubated for 72 hrs by MTT assay; format: functional, organism-based
# Procedure, shortened: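 Single-concentration screen at 100 µM. Stationary-phase MHOM/BR/1973/M2269 promastigotes in supplemented M199, 5.0 × 10^5 cells, exposed 72 h. Formazan dissolved in DMSO and read at 570 nm.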
# [5] = molecular target: T1, Arginase; experiment: (§1) Competitive inhibition of recombinant Leishmania amazonensis arginase expressed in Escherichia coli assessed as reduction in urea production by measuring dissociation constant for enzyme-inhibitor complex using L-arginine as substrate by Berthelot colorimetric method based Dixon/Cornish-Bowden plot analysis relative to control
# Procedure, shortened: (§2)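 Urea read by the Berthelot method. Ki and Kis taken from Dixon and Cornish-Bowden plots; Cornish-Bowden slopes compared statistically. Points are means of three independent experiments run in duplicate; constants given as mean ± SEM.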
# [6] = molecular target: Arginase (Leishmania amazonensis) (UniProt O96394); experiment: as §1, with “Mixed type” for “Competitive”, “enzyme-substrate-inhibitor” for “enzyme-inhibitor”; procedure, shortened: as §2
# [7] = molecular target: Arginase (Leishmania amazonensis) (UniProt O96394); experiment: Ratio of Ki to Kis for inhibition of recombinant Leishmania amazonensis arginase expressed in Escherichia coli assessed as reduction in urea production using L-arginine as substrate by Berthelot colorimetric method based Dixon/Cornish-Bowden plot analysis relative to control
IC50 [1],inhibition [2],IC50 ([1]; read-out: IC50),Ki [5],Kis [6],Ratio [7],Compound,EC50 [3],growth inhibition (GI) [4]
Not Active,inactive,,,,,CC(=O)Nc1ccccc1C(F)(F)C(=O)Nc1ccccc1,,
,> 70%,12 µM,5.1 µM,,,CC(=O)Nc1ccccc1C(F)(F)C(=O)NNc1ccccc1,12.7 µM,Active
,,> 100 µM,,,,CC(=O)Nc1ccc(C)cc1C(F)(F)C(=O)NNc1ccccn1,> 100 µM,
Not Active,,,,,,C[C@@H]1[C@H](O)[C@@H](C)/C=C/C=C/C=C/C=C/C=C/C=C/C=C/[C@H](O[C@@H]2O[C@H](C)[C@@H](O)[C@H](N)[C@@H]2O)C[C@@H]2O[C@](O)(C[C@@H](O)C[C@@H](O)[C@H](O)CC[C@@H](O)C[C@@H](O)CC(=O)O[C@H]1C)C[C@H](O)[C@H]2C(=O)O [AMPHOTERICIN B],0.33 µM,
,> 70%,12 µM,1.3 µM,26 µM,,CC(=O)Nc1ccc(C)cc1C(F)(F)C(=O)NNc1ccccc1,> 100 µM,
,8%,> 100 µM,,,,CC(=O)Nc1ccccc1C(F)(F)C(=O)NNc1ccccn1,> 100 µM,
Not Active,inactive,,,,,CC(=O)Nc1ccc(C)cc1C(F)(F)C(=O)NC(C)C,,
,> 70%,37 µM,32 µM,6.5 µM,5,CC(=O)Nc1ccccc1C(F)(F)C(=O)NCc1ccccc1,> 100 µM,
,> 70%,38 µM,26 µM,11 µM,,CC(=O)Nc1ccccc1C(F)(F)C(=O)NNc1ccc(C(F)(F)F)cc1,> 100 µM,
Not Active,inactive,,,,,CC(=O)Nc1ccccc1C(F)(F)C(=O)Nc1ccc(Cl)cc1,,
